An excerpt weighted towards active compounds, which were near 1.6% of everything screened.
SUMO1 PPI mod = alters human SUMO1 binding to SIM partners; P63165; SUMO1 binding to a labelled peptide, TR-FRET, 1 h; inhibition, % at 20 µM; hit rate 0.33% among 360,000; AID 602429; in the data active = inhibition above about 37%
Scp-1 inhibitor = blocks human Scp-1 phosphatase activity; inhibition, % at 20 µM; Recombinant Scp1, phosphopeptide, malachite green phosphate absorbance; AID 493091; hit rate 0.88% among 340,000; Q9GZU7;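 active = inhibition above about 50% at 20 µM, limit read from the data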;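 also: plate controls were DMSO wells with enzyme for no effect and wells lacking enzyme for full effect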
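assay system = SCP-1 phosphatase catalytic domain, residues 76-261 | buffer or medium = 50 mM Tris acetate pH 5.5, 0.005% Tween-20, 10 mM MgCl2 | incubation = enzyme reaction 45 min at room temperature, colour 5 min, stabilisation 30 min | signal = Phosphate-binding colour reagent, absorbance read at 630 nm | measure = % inhibition at 20 µM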
LMPTP inh = LMPTP (human) inhibition | P24666 | recombinant LMPTP-A, OMFP fluorogenic substrate, fluorescence intensity | inhibition, % at 20 µM | hit rate 0.22% among 360,000 | AID 651560;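 active = compounds that cut the enzyme signal by at least half of the control window in the single-dose screen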;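 also: plate controls were DMSO wells with enzyme plus substrate for no effect and substrate without enzyme for full effect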
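Assay system: LMPTP-A, protein tyrosine phosphatase of low molecular weight / Medium: pH 6.0 Bis-Tris buffer with DTT and Triton X-100 / Schedule: 50 min enzyme reaction at room temperature, protected from light / Measured by: endpoint fluorescence intensity from OMFP dephosphorylation / Read-out basis: % inhibition relative to no-enzyme and uninhibited control wells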
DNMT1 block = DNMT1 (human) enzyme inhibition; P26358; inhibition (reported as % activation of signal), % at 10 µM; hit rate 0.83% among 360,000; DNMT1 molecular beacon, Hinp1I cleavage, fluorescence; in the data active = inhibition above about 50%
STEP inh = blocks human striatal-enriched tyrosine phosphatase; P54829; recombinant STEP, OMFP fluorogenic substrate, fluorescence; inhibition, % at 20 µM; hit rate 0.25% among 360,000;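 active = inhibition at 20 µM, scaled per plate between control wells, above about 37%, limit read from the data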;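 also: 0% = DMSO with enzyme and substrate and 100% = substrate only without enzyme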
Target sequence (P54829 whole entry, looked up): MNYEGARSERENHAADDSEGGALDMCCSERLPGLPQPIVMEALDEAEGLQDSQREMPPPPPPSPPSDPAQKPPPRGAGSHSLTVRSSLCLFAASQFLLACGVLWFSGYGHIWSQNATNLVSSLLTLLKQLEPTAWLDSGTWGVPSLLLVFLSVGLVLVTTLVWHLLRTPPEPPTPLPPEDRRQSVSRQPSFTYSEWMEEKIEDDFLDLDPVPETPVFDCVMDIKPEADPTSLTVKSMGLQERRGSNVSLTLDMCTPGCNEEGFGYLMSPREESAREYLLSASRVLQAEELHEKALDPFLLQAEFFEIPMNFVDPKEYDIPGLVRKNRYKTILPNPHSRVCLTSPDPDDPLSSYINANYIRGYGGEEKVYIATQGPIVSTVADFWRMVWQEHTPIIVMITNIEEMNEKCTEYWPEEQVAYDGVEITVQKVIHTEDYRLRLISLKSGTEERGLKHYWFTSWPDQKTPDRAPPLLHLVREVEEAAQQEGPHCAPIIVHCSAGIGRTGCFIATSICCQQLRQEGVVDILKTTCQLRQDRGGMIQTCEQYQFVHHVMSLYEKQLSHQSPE
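Assay system: isolated STEP enzyme / Timing: 20 min at room temperature, dark / Doses: 20 µM, 1% DMSO / Technique: fluorescence intensity, excitation 480 nm, emission 540 nm / Reagent: fluorogenic phosphatase substrate OMFP at 25 µM final / Measure: percent inhibition scaled to no-enzyme and uninhibited-enzyme controls, plate-pattern corrected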
F508del corr = correctors of CFTR F508del function in bronchial epithelial cells. hit rate 0.36% among 350,000. CFBE cells, YFP halide quenching; stimulated with forskolin plus potentiator P3; % fluorescence drop versus neutral controls. activity (quench increase), % at 7.58 µM;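 active = mean added fluorescence quench of at least 8% versus neutral control, with both replicates also reaching 8%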;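 also: cells transiently co-express mutant CFTR-F508del with the halide-sensitive YFP; corrector assay measuring rescue of mutant channel to the surface after 24 h compound exposure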
Scp-1 conf = confirmation of human Scp-1 phosphatase inhibitors; shares compounds with Scp-1 inhibitor; recombinant SCP-1 catalytic domain, phosphate release, malachite green absorbance; inhibition, % at 20 µM; hit rate 61% among 2,500;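 also: plate controls were DMSO with enzyme for no effect and buffer wells lacking enzyme for full effect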
Scp-1 MG ctr = interferes with malachite green readout, flagging false Scp-1 hits; apparent inhibition (interference), % at 20 µM; shares compounds with Scp-1 inhibitor; Colorimetric interference counterscreen, malachite green absorbance 630 nm; 2,500 tested, under 10 active;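 also: compounds added after enzyme reaction finished so only phosphate colour detection is probed; plate controls were DMSO wells with completed Scp-1 reaction for no effect and substrate wells lacking enzyme for full effect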
Scp-1 Tm shift = validation of human Scp-1 inhibitors by thermal shift binding | Recombinant SCP1, Sypro Orange thermal shift Tm | thermal shift relative to vanadate control, % at 40 µM | hit rate 25% among 1,500 | shares compounds with Scp-1 inhibitor;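 active = substances whose mean melting-temperature shift, as a percentage of the reference inhibitor's shift, reaches about 5.3%, limit read from the data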;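 also: 0% = Tm of DMSO wells and 100% = Tm with sodium orthovanadate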
Starred values were filed as active, the others as inactive; · = not tested or not shown.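 The calls were made as follows, unless noted: active = inhibition of at least 30% at 20 µM; inactive = the rest.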

SMILES	SUMO1 PPI mod	Scp-1 inhibitor	LMPTP inh	DNMT1 block	STEP inh	F508del corr	Scp-1 conf	Scp-1 MG ctr	others
O=C(CCN1CCCCC1)NCC[C@@H]1CC[C@@H](NC(=O)C2CCC2)[C@@H](CO)O1	·	·	·	·	·	-2	·	·
CC(=O)c1cc(NC(=O)c2cccc(C(F)(F)F)c2)c(=O)oc1/C=C/N(C)C	-22	-12	3	0	-9	·	·	·
O=C(c1cc(-c2ccncc2)nc2ccccc12)N1CCCC(C(F)(F)F)C1 (stereo not drawn)	-4	·	-1	1	-2	-3	·	·
CC1CC2C3CCC4=CC(=O)CCC4(C)C3CCC2(C)C1(O)C(=O)CO (stereo not drawn)	-6	59*	-1	12	-3	2	-23	-19
C[C@@H]1CN([C@H](C)CO)C(=O)c2cc(C3=CCCCC3)cnc2O[C@@H]1CN(C)Cc1ccc(C(=O)O)cc1	·	·	·	·	·	-2	·	·
CCCCc1c(CCC)c(=N)c2ccccc2n1C	1	91*	10	0	-1	·	7	-10
O=C(C[C@@H]1CC[C@@H]2[C@H](COC[C@H](O)CN2CCC(F)(F)F)O1)NCC1CCCCC1	·	·	·	·	·	0	·	·
CCCNC(=O)C[C@@H]1CC[C@H]2[C@H](COc3ccc(NC(=O)c4cscn4)cc3C(=O)N2C)O1	·	·	·	·	·	0	·	·
CN(CCCC1CCCC1)C(=O)c1cc(COc2ccc(F)c(F)c2)on1	3	63*	5	-5	4	4	-6	-7
CCOC(=O)c1cc(-c2ccco2)nn1-c1ccc(C)cc1	-1	-7	0	-7	-3	-2	·	·
Cc1ccc(S(=O)(=O)N2CCN(C(=O)/C=C/c3ccco3)CC2)cc1	-8	71*	3	38	3	·	71*	-4	Scp-1 Tm shift=-4
Cc1noc(C)c1NC(=O)Nc1ccc2c(c1)CC(=O)N([C@@H](C)CO)C[C@H](C)[C@H](CN(C)C(=O)Nc1ccc(C(F)(F)F)cc1)O2	·	·	·	·	·	-1	·	·
O=C(c1ccc2c(c1)C(=O)N(CCCO)C2=O)c1ccc2c(c1)C(=O)N(CCCO)C2=O	-16	2	-5	0	-4	·	·	·
CN(C)c1cccc(N=C2C=C(N3CCOCC3)CC(C)(C)C2)c1	-3	99*	-2	-3	-3	·	79*	-18	Scp-1 Tm shift=-10
CCn1c(CNC(=O)COc2ccc(C(C)C)cc2)nnc1SCC(=O)Nc1ccc(F)cc1	-3	-5	0	1	-1	·	·	·
O=c1oc2ccccc2c2c1ccc1ccccc12	-26	80*	3	23	1	-2	25	-20
CN1C(=O)c2cc(NC(=O)c3cnccn3)ccc2OC[C@H]2O[C@@H](CC(=O)NC3CCC3)CC[C@H]21	·	·	·	·	·	0	·	·
C=CCn1c(SCC(=O)NCC2CCCO2)nc2scc(-c3ccccc3)c2c1=O (stereo not drawn)	4	-8	0	1	1	-2	·	·
O=C(Nc1ccc(F)cc1)N1C[C@@H]2[C@H](c3ccccc31)[C@@H](CO)N2C(=O)Cc1ccccn1	·	·	·	·	·	5	·	·
CCOC(=O)C1(C)Oc2ccccc2C(C(=O)OC)=C1C(=O)OC (stereo not drawn)	1	94*	0	7	2	1	53*	-17	Scp-1 Tm shift=-2
Cc1cc(C)c(NC(=S)N(CCN(C)C)Cc2cccs2)c(C)c1	0	1	-3	-1	1	0	·	·

Source: PubChem
